# Measured values as given in ChEMBL document CHEMBL1212913, “Quinazolin-4-one derivatives: A novel class of noncompetitive NR2C/D subunit-selective N-methyl-D-aspartate receptor antagonists” (J Med Chem, 2010).
# Assays:
# [1] = biological target: Glutamate NMDA receptor; Grin1/Grin2b (Rattus norvegicus, UniProt P35439+Q00960); assay: Antagonist activity at rat recombinant NR1-NR2B receptor expressed in Xenopus oocytes at holding potential of -40mV by two-electrode voltage-clamp electrophysiology; type: functional, cell-based, Oocyte; details: read-out: IC50
# Outline: (§1)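 Oocytes expressing rat NR1-1a with NR2A, NR2B, NR2C or NR2D, clamped at −40 mV in Ba2+/HEPES recording solution pH 7.4, 23°C. Current evoked by 100 μM glutamate plus 30 μM glycine. Final DMSO 0.05-0.5%, 5-7 inhibitor concentrations, ≥4 oocytes each. IC50 from Hill fit of normalized mean composite data. […] Some NR2A oocytes given BAPTA-AM or K-BAPTA.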
# [2] = biological target: Ionotropic glutamate receptor NMDA 1/2D (Rattus norvegicus, UniProt P35439+Q62645); assay: Antagonist activity at rat recombinant NR1-NR2D receptor expressed in Xenopus oocytes at holding potential of -40mV by two-electrode voltage-clamp electrophysiology; type: functional, cell-based, Oocyte
# Outline: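 Oocytes expressing rat NR1-1a with NR2A, NR2B, NR2C or NR2D, clamped at −40 mV in Ba2+/HEPES recording solution pH 7.4, 23°C. Current evoked by 100 μM glutamate plus 30 μM glycine. Final DMSO 0.05-0.5%, 5-7 inhibitor concentrations, ≥4 oocytes each. IC50 from Hill fit of normalized mean composite data. Some NR2A oocytes given BAPTA-AM or K-BAPTA.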
# Rattus norvegicus [3] = species on record: Rattus norvegicus; assay: Selectivity ratio of IC50 for rat recombinant NR1-NR2A receptor to IC50 for rat recombinant NR1-NR2D receptor
# Outline: (§2)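 Ratio of fitted IC50 values, either NR2A/NR2D or GluR1/NR2D, from two-electrode voltage-clamp Hill fits in oocytes. Where noted, calculated from IC50 values rounded to the nearest μM.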
# [4] = biological target: Glutamate NMDA receptor; Grin1/Grin2c (Rattus norvegicus, UniProt P35439+Q00961); assay: Antagonist activity at rat recombinant NR1-NR2C receptor expressed in Xenopus oocytes at holding potential of -40mV by two-electrode voltage-clamp electrophysiology; type: functional, cell-based, Oocyte; outline: as §1
# Rattus norvegicus [5] = species on record: Rattus norvegicus; assay: Selectivity ratio of IC50 for rat recombinant GLuR1 to IC50 for rat recombinant NR1-NR2D receptor; outline: as §2
# Glutamate receptor 1 = Glutamate receptor 1 (Rattus norvegicus, UniProt P19490); assay: Antagonist activity at rat recombinant GLuR1 expressed in Xenopus oocytes assessed as inhibition of glutamate-induced current by two-electrode voltage-clamp electrophysiology; type: functional, cell-based, Oocyte
# Outline: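 Two-electrode voltage clamp at −40 mV on Xenopus oocytes expressing rat GluR1, perfused with 90 NaCl, 1.0 KCl, 0.5 BaCl2, 0.005 EDTA, 10 HEPES (mM), pH 7.4, 23°C; activated by 100 μM glutamate. From 20 mM DMSO stocks, 5-7 concentrations, ≥4 oocytes each. Hill fit to mean composite curves normalized to control, minimum usually fixed at 0. Response >75% at 100 μM reported as >300 μM.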
# [6] = biological target: Glutamate NMDA receptor; Grin1/Grin2a (Rattus norvegicus, UniProt P35439+Q00959); assay: Antagonist activity at rat recombinant NR1-NR2A receptor expressed in Xenopus oocytes at holding potential of -40mV by two-electrode voltage-clamp electrophysiology; type: functional, cell-based, Oocyte; details: read-out: IC50; outline: as §1
# Sequence of Glutamate NMDA receptor; Grin1/Grin2a (Q00959 whole entry, other chains not shown): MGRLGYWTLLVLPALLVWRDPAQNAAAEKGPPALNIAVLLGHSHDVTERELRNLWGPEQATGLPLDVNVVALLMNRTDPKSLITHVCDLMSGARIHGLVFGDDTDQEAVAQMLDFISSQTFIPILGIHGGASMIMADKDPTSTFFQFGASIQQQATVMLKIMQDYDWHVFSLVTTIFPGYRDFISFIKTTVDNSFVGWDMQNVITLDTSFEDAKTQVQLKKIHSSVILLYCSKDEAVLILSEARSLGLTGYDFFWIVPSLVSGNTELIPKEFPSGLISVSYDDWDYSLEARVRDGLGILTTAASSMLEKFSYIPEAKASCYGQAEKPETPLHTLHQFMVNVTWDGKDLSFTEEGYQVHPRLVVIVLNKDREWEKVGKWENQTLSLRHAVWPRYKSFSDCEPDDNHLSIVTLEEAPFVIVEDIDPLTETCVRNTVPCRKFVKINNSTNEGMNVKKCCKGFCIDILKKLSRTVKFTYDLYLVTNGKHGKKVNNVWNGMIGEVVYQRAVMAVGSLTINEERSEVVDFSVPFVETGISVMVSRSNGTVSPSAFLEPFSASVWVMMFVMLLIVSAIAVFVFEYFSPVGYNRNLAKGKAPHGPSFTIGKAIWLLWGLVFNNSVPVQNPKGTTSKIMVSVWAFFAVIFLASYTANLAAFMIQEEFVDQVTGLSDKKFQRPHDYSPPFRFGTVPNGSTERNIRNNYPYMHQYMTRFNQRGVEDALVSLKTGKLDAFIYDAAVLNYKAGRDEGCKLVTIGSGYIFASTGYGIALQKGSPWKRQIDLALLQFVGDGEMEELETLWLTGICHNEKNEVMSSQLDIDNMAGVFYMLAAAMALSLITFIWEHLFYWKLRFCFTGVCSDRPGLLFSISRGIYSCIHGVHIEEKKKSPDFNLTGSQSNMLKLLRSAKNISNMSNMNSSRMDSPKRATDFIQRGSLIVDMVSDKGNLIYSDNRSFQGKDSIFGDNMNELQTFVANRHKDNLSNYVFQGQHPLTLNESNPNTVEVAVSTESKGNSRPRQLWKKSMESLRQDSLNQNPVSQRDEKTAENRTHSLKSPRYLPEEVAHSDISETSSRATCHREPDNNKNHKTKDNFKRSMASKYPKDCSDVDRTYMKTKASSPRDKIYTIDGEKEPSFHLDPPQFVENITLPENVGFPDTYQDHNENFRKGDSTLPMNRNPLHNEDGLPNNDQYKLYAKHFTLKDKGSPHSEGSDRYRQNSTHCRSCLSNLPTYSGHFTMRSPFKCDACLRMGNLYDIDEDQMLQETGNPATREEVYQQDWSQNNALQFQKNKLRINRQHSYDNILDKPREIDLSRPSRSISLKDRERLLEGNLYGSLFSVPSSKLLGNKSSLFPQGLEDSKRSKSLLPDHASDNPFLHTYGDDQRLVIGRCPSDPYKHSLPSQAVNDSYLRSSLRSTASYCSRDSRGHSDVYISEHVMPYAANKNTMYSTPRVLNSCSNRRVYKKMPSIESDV
# Sequence of Glutamate receptor 1 (P19490 whole entry, the tested form may be a part): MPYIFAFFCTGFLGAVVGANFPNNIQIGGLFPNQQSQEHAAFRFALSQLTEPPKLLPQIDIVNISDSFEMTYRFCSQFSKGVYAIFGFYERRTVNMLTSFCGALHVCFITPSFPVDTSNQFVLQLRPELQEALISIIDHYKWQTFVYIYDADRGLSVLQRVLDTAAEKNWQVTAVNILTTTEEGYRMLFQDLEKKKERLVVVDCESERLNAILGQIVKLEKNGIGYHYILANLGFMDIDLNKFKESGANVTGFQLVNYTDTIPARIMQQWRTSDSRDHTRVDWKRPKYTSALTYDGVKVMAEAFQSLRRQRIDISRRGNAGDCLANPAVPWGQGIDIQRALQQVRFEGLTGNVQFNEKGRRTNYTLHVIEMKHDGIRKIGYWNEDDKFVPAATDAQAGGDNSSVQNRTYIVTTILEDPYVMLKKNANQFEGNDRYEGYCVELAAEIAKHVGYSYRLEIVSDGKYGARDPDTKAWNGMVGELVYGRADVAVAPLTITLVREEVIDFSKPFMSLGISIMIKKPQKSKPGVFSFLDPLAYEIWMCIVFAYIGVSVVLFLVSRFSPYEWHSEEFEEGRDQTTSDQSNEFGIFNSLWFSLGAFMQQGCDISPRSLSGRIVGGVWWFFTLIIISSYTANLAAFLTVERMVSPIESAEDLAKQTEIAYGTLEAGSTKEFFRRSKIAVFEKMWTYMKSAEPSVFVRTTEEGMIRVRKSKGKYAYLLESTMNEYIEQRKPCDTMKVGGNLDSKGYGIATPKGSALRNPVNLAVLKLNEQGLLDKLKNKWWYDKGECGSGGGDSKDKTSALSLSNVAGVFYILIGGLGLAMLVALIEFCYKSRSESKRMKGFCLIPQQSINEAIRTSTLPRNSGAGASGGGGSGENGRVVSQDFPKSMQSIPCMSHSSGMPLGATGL
# Sequence of Glutamate NMDA receptor; Grin1/Grin2c (Q00961 whole entry, other chains not shown): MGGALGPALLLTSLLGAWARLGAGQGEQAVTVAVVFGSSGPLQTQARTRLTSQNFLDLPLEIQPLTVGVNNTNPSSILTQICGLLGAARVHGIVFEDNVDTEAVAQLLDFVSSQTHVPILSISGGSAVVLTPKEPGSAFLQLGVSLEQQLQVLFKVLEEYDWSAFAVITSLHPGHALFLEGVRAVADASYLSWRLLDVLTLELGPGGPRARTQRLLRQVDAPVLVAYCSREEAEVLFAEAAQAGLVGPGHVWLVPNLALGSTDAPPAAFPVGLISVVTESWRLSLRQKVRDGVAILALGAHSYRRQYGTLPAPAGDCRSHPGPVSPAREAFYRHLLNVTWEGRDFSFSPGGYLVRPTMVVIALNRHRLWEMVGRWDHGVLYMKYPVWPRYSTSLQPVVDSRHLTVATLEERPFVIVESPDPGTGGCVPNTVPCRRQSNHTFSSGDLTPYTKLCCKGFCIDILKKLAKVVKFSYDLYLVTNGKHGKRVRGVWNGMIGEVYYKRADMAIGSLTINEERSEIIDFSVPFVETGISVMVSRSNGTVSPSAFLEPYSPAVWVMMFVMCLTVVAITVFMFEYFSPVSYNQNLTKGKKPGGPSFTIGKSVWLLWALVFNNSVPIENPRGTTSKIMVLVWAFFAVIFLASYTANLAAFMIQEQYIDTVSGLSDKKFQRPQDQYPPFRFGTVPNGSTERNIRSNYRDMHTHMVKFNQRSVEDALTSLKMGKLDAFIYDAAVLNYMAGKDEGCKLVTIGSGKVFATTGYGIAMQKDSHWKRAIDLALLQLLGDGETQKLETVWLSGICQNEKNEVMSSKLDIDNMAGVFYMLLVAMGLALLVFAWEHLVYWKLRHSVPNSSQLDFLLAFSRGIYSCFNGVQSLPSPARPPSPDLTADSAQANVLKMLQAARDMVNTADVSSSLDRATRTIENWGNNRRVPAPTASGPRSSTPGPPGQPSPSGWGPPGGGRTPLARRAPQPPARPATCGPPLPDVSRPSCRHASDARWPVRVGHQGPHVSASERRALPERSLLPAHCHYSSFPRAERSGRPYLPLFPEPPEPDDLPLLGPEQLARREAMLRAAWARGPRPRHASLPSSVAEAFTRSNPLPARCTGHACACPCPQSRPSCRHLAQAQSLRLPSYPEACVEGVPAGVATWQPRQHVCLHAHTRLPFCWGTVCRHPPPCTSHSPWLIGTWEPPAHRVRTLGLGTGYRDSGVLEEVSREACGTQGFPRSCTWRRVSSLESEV
# Sequence of Glutamate NMDA receptor; Grin1/Grin2b (Q00960 whole entry, other chains not shown): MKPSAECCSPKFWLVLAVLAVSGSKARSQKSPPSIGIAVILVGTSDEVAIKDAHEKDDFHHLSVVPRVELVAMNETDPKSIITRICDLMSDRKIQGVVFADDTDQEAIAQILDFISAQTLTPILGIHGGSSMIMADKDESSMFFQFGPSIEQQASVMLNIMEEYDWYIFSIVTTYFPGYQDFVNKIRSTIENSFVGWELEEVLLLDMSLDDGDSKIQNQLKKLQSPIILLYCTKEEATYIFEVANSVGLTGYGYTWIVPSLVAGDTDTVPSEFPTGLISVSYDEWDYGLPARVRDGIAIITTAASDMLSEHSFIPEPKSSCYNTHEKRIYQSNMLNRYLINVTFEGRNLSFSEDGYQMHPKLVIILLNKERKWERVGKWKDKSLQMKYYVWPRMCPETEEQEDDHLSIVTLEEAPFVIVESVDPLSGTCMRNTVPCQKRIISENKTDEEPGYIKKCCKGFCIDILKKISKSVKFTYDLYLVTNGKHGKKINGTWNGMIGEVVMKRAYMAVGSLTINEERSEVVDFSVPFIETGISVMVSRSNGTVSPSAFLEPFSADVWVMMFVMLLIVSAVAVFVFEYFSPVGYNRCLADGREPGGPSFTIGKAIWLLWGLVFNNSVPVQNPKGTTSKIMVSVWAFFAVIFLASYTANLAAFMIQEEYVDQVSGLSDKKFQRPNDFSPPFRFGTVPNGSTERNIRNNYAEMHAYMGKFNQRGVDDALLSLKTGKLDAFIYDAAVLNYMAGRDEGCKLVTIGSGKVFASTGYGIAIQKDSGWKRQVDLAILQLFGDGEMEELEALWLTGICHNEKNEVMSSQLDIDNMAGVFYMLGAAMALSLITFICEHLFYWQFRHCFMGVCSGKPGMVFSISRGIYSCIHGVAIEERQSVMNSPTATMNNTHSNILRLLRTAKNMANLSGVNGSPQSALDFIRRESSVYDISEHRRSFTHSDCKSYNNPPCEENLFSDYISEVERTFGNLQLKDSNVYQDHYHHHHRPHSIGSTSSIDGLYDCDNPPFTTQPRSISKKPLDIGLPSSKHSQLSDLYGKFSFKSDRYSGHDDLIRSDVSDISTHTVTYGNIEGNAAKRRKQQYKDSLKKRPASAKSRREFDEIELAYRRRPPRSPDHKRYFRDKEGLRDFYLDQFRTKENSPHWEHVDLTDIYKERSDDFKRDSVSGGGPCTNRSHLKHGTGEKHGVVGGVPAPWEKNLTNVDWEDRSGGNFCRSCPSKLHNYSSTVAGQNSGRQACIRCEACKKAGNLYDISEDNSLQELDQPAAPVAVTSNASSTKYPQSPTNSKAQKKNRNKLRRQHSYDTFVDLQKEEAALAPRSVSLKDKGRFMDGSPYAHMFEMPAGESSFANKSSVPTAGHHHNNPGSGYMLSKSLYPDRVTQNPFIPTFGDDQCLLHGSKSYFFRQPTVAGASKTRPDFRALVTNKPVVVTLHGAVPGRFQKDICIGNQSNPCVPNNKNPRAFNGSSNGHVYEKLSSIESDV
SMILES,IC50 [1] [µM],IC50 [2] [µM],Ratio IC50 (Rattus norvegicus [3]),IC50 [4] [µM],Ratio IC50 (Rattus norvegicus [5]),IC50 (Glutamate receptor 1) [µM],IC50 [6] [µM]
O=C(O)c1ccc(-n2c(/C=C/c3cccc([N+](=O)[O-])c3)nc3c(Cl)cc(Cl)cc3c2=O)cc1,109,10,22,16,30,> 300,224
COc1cccc(/C=C/c2nc3ccc(OC)cc3c(=O)n2-c2ccc(C(=O)O)cc2)c1,109,9,8,18,24,220,73
O=c1c2cc(I)ccc2nc(/C=C/c2cccnc2)n1-c1ccc([N+](=O)[O-])cc1,> 300,218,1,204,1,> 300,> 300
COc1ccccc1-n1c(/C=C/c2cccnc2)nc2ccc(I)cc2c1=O,30,3,10,3,66,199,31
O=C(O)c1ccc(-n2c(/C=C/c3cccc([N+](=O)[O-])c3)nc3cc4c(cc3c2=O)OCCO4)cc1,> 300,213,1,281,1,> 300,–
O=C(O)c1ccc(-n2c(/C=C/c3ccccc3)nc3ccc(I)cc3c2=O)cc1,66,4,13,13,6,23,53
O=C(O)c1ccc(-n2c(/C=C/c3cccnc3)nc3ccc(I)cc3c2=O)cc1,31,4,7,6,15,61,26
O=C(O)c1cccc(-n2c(/C=C/c3cccc([N+](=O)[O-])c3)nc3ccc(I)cc3c2=O)c1,11,1,8,2,21,21,8
COC(=O)c1cccc(/C=C/c2nc3ccc(OC)cc3c(=O)n2-c2ccc(C(=O)O)cc2)c1,39,6,13,15,7,41,80
COc1ccc2cc(/C=C/c3nc4ccccc4c(=O)n3-c3ccc(C(=O)O)cc3)ccc2c1,36,11,6,20,9,103,63
O=c1c2ccccc2nc(/C=C/c2cccnc2)n1-c1ccccc1,51,35,1,140,2,74,40
O=C(O)c1ccc(-n2c(/C=C/c3cccc4ccccc34)nc3ccccc3c2=O)cc1,68,6,4,22,14,82,25
COc1ccc2nc(/C=C/c3cccc([N+](=O)[O-])c3)n(-c3cccc(C(=O)O)c3)c(=O)c2c1,> 300,13,16,24,22,289,208
O=C(O)c1cccc(-n2c(/C=C/c3cccnc3)nc3ccc(I)cc3c2=O)c1,49,4,11,7,16,64,45
O=c1c2cc(I)ccc2nc(/C=C/c2cccnc2)n1-c1ccccc1[N+](=O)[O-],105,5,41,19,60,> 300,206
O=C(O)c1ccc(-n2c(/C=C/c3ccc(OC(F)F)cc3)nc3ccccc3c2=O)cc1,89,22,3,33,9,208,73
O=C(O)c1ccc(-n2c(/C=C/c3ccc(N4CCOCC4)cc3)nc3ccccc3c2=O)cc1,122,171,1,284,1,> 300,> 300
COc1cccc(-n2c(/C=C/c3cccnc3)nc3ccc(I)cc3c2=O)c1,> 300,–,1,> 300,1,> 300,> 300
CN(C)c1ccc(/C=C/c2nc3ccccc3c(=O)n2-c2ccc(C(=O)O)cc2)cc1,> 300,53,> 5,63,> 5,> 300,> 300
COc1ccc(/C=C/c2nc3ccccc3c(=O)n2-c2ccc(C(=O)O)cc2)cc1,98,31,3,–,8,250,100
COc1ccccc1/C=C/c1nc2ccccc2c(=O)n1-c1ccc(C(=O)O)cc1,51,16,6,–,2,38,88

# Second part, the molecule after the results:
IC50 [1] [µM],IC50 [2] [µM],Ratio IC50 (Rattus norvegicus [3]),IC50 [4] [µM],Ratio IC50 (Rattus norvegicus [5]),IC50 (Glutamate receptor 1) [µM],IC50 [6] [µM],SMILES
5,2,6,2,2,4,11,O=C(O)c1ccc(-n2c(/C=C/c3cccc([N+](=O)[O-])c3)nc3cc4ccccc4cc3c2=O)cc1
52,15,2,16,3,41,32,O=C(O)c1ccc(-n2c(/C=C/c3cccc([N+](=O)[O-])c3)nc3cc(Cl)ccc3c2=O)cc1
18,4,7,3,13,50,28,CCCc1ccc2nc(/C=C/c3cccc([N+](=O)[O-])c3)n(-c3ccc(C(=O)O)cc3)c(=O)c2c1
46,38,6,39,4,138,218,COC(=O)c1ccc(-n2c(/C=C/c3cccc([N+](=O)[O-])c3)nc3ccc(OC)cc3c2=O)cc1
129,3,52,5,93,280,157,O=C(O)c1ccc(-n2c(/C=C/c3cccc([N+](=O)[O-])c3)nc3ccc(-c4cccs4)cc3c2=O)cc1
> 300,3,76,6,> 100,> 300,229,COc1ccc2nc(/C=C/c3cccc([N+](=O)[O-])c3)n(-c3ccc(C(=O)O)cc3)c(=O)c2c1
13,1,17,2,8,8,17,O=C(O)c1ccc(-n2c(/C=C/c3cccc([N+](=O)[O-])c3)nc3ccc(Br)cc3c2=O)cc1
6,0.6,18,1,52,31,18,O=C(O)c1ccc(-n2c(/C=C/c3cccc([N+](=O)[O-])c3)nc3ccc(I)cc3c2=O)cc1
> 300,10,24,43,10,96,237,O=C(O)c1ccc(-n2c(/C=C/c3cccc([N+](=O)[O-])c3)nc3ccc(O)cc3c2=O)cc1
33,7,5,–,1,7,36,O=C(O)c1ccc(-n2c(/C=C/c3cccc([N+](=O)[O-])c3)nc3ccc(F)cc3c2=O)cc1
